ChEMBL document CHEMBL1641490, “Dicationic phenyl-2,2'-bichalcophenes and analogues as antiprotozoal agents” (Bioorg Med Chem, 2011)
The source made the active and inactive calls. The calls are words filed in the database; no cut-off is given here.

Assays:
L6 = assay: Cytotoxicity against rat L6 cells by alamar blue assay; format: cell-based
Plasmodium falciparum = assay: Antiplasmodial activity against Plasmodium falciparum K1 infected in human RBC after 48 hrs by [3H]-hypoxanthine incorporation assay; format: functional, organism-based
Method in brief: (§1)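 Parasites were Trypanosoma brucei rhodesiense STIB900 and Plasmodium falciparum K1. Values are averages of duplicate determinations.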

[1] = test system: Trypanosoma brucei rhodesiense; assay: Antitrypanosomal activity against Trypanosoma brucei rhodesiense STIB900 infected in NMRI mouse assessed as effect on survival days at 5 mg/kg, ip […] measured up to 60 days; format: functional; details: route intraperitoneal
[2] = test system: Trypanosoma brucei rhodesiense; assay: Antitrypanosomal activity against Trypanosoma brucei rhodesiense STIB900 after 70 hrs by alamar blue assay; format: functional, organism-based; details: STIB900, 70 h
Method in brief: as §1

[3] = Selectivity index, ratio of IC50 for rat L6 cells to IC50 for Plasmodium falciparum K1; format: toxicity, cell-based; details: L6 cells versus Plasmodium falciparum K1, read-out: Ratio IC50
Method in brief: (§2)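 Ratio of IC50 in cultured L6 rat myoblasts (Alamar Blue read-out) to IC50 against P. falciparum K1 or T. b. rhodesiense STIB900. Parasite values are the average of duplicate determinations.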

[4] = Selectivity index, ratio of IC50 for rat L6 cells to IC50 for Trypanosoma brucei rhodesiense STIB900; format: toxicity, cell-based; details: L6 cells versus Trypanosoma brucei rhodesiense STIB900, read-out: Ratio IC50
Method in brief: as §2

[5] = test system: Trypanosoma brucei rhodesiense; assay: Antitrypanosomal activity against Trypanosoma brucei rhodesiense STIB900 infected in NMRI mouse assessed as parasitemia free host at 5 mg/kg, ip administered 2 days after post infection for 4 consecutive days measured up to 60 days; format: functional, organism-based; set-up: dose 5 mg/kg
[6] = test system: Trypanosoma brucei rhodesiense; assay: Antitrypanosomal activity against Trypanosoma brucei rhodesiense STIB900 infected in NMRI mouse assessed as effect on survival days at 20 mg/kg, ip administered 2 days after post infection for 4 consecutive days measured up to 60 days; format: functional; details: route intraperitoneal

Compound `Cl.N=C(N)c1ccc(-c2ccc(-c3ccc(C(=N)N)s3)s2)cn1` has a ΔTm (Nucleic Acid) of 16.6 °C, an IC50 (L6) of 4000 nM and an IC50 (Plasmodium falciparum) of 2.3 nM. It also gave a Survival [1] of 49 days, an IC50 [2] of 4 nM and a selectivity ratio [3] of 1740. It also gave a selectivity ratio [4] of 1000.
For `N=C(N)c1ccc(OCCCCCOc2ccc(C(=N)N)cc2)cc1` [PENTAMIDINE], the IC50 (L6) was 6000 nM, the IC50 (Plasmodium falciparum) was 6.4 nM and the Survival [1] was over 45 days.
In the case of `Cl.N=C(N)c1ccc(-c2ccc(-c3ccc(C(=N)N)s3)o2)cc1`, the ΔTm (Nucleic Acid) is reported as 14.1 °C, the IC50 (L6) is reported as 10900 nM and the IC50 (Plasmodium falciparum) is reported as 17.4 nM. The Survival [1] was 16.75 days, the IC50 [2] was 6 nM and the selectivity ratio [3] was 626. For the same compound, the selectivity ratio [4] was 1820 and the Activity [5] was “inactive”.
Work on `Cl.N=C(N)c1ccc(C#Cc2ccc(-c3ccc(C(=N)N)o3)o2)cc1` yielded a ΔTm (Nucleic Acid) of 4 °C, an IC50 (L6) of 63000 nM and an IC50 (Plasmodium falciparum) of 14.1 nM. The Survival [1] was 15.25 days, the IC50 [2] was 42 nM and the selectivity ratio [3] was 4470. The selectivity ratio [4] was 1500 and the Activity [5] was “inactive”.
For `Cl.N=C(N)c1ccc(-c2ccc(-c3ccc(C(=N)N)s3)s2)cc1`, the ΔTm (Nucleic Acid) was 18.1 °C, the IC50 (L6) was 6000 nM and the IC50 (Plasmodium falciparum) was 10.4 nM. The Survival [1] was 25.25 days, the IC50 [2] was 2 nM and the selectivity ratio [3] was 576. The selectivity ratio [4] was 3000 and the Activity [5] was “inactive”.
`Cl.N=C(N)c1ccc(-c2ccc(-c3ccc(C(=N)N)o3)o2)cn1` showed a ΔTm (Nucleic Acid) of 5.5 °C, an IC50 (L6) of 38500 nM and an IC50 (Plasmodium falciparum) of 1 nM. For the same compound, the Survival [1] was 41.75 days, the IC50 [2] was 6 nM and the selectivity ratio [3] was 38500. For the same compound, the selectivity ratio [4] was 6420 and the Activity [5] was “inactive”.
Work on `Cl.N=C(N)c1ccc(-c2ccc(-c3ccc(C(=N)N)o3)s2)cc1` yielded a ΔTm (Nucleic Acid) of 13.1 °C, an IC50 (L6) of 29300 nM and an IC50 (Plasmodium falciparum) of 0.9 nM. The Survival [1] was over 46.5 days, the IC50 [2] was 2 nM and the selectivity ratio [3] was 32600. For the same compound, the selectivity ratio [4] was 14900.
Work on `Cl.N=C(N)c1ccc(-c2ccc(-c3ccc(C(=N)N)o3)o2)cc1` yielded a ΔTm (Nucleic Acid) of 8.5 °C, a Survival [6] of over 45.5 days and an IC50 (L6) of 37800 nM. For the same compound, the IC50 (Plasmodium falciparum) was 41.5 nM, the IC50 [2] was 12 nM and the selectivity ratio [3] was 910. For the same compound, the selectivity ratio [4] was 3150.
In the case of `N=C(N)c1ccc(-c2ccc(-c3ccc(C(=N)N)cc3)o2)cc1` [FURAMIDINE], the Survival [1] is reported as over 46 days and the Activity [5] is reported as “Active”.
